# Screening data: PubChem BioAssay, several laboratories
# Most compounds without a hit are left out; they make up all but 4.2% or so of the library.
# CTSL1 counter – counter-screen for PFM18AAP inhibitors: inhibitors of F. hepatica cathepsin L1; recombinant F. hepatica cathepsin L1, Z-Leu-Arg-MCA fluorescence; inhibition, % at 5.96 µM; 300,000 compounds, 0.49% hits; AID 1906;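 active means inhibition above the mean of all tested compounds plus 3 SD, set per screening campaign, cut at about 17% in these data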;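 further: 0% = plate median of test compound wells and 100% = 1 µM Z-Phe-Ala-diazomethylketone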
# SENP1 inh – SENP1 (human) catalytic domain inhibition. inhibition, % at 10 µM. recombinant SENP1 catalytic domain, CyPet-SUMO1-YPet FRET cleavage. 360,000 compounds, 0.21% hits;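 active means inhibition at least 30% at 10 µM, raw YFP signal under a set limit, fluorescence ratio 0.5 to 1.5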;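 further: 0% = enzyme with DMSO and 100% = no enzyme wells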
# Target sequence (Q9P0U3 419-644 limits assumed): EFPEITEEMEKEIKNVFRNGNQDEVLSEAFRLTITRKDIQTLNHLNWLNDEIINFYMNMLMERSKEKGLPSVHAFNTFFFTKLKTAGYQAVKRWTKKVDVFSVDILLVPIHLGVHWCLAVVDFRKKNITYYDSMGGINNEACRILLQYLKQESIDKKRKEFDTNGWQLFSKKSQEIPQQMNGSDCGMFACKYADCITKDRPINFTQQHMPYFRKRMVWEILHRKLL
#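 Test system: recombinant human SENP1 catalytic domain, His6-tagged / Medium: pH 8 Tris buffer with EDTA, NaCl, BME, BSA, NP40, catalase / Also added: SUMO1 FRET substrate flanked by Cypet and Ypet, 25 nM / Times: 50 min reaction at room temperature / Signal: FRET, CFP and YFP emission / Control set: no-enzyme low control and enzyme-plus-DMSO high control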
# PfM18AAP inh – blocks P. falciparum M18 aspartyl aminopeptidase; recombinant PfM18AAP, H-Glu-NHMec fluorogenic cleavage; inhibition, % at 7.35 µM; 290,000 compounds, 1.2% hits; AID 1822;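 active means inhibition above the campaign mean inhibition over all tested compounds plus 3 SD, cut at about 28% in these data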;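 further: 0% = plate median of test compound wells and 100% = 2 mM ZnCl2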
# AHR act – activators of human aryl hydrocarbon receptor; 320,000 compounds, 2.5% hits; activation, % at 5 µM; AID 2796; P35869; AHR-responsive luciferase reporter cells, luminescence; in the data active means activation above about 47%;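 further: 0% = vehicle wells and 100% = reference agonist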
# HDAC3 inh – human HDAC3 inhibition; O15379; recombinant HDAC3, fluorogenic peptide/trypsin coupled, fluorescence; 320,000 compounds, 0.15% hits; inhibition, % at 8.3 µM; in the data active means inhibition above about 26%, passing the limit was not always enough; inconclusive means no clear call, values can overlap the other calls
# FXN GAA850 act – frataxin GAA850 promoter activation. HEK293 lucGAA850 FXN promoter luciferase reporter, 24 h; percent of 10 µM SAHA response. activation, % at 6 µM. 360,000 compounds, 0.56% hits;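 active means activation above the average of all compounds screened plus 3 SD, cutoff fixed separately per campaign, cut at about 7.5% in these data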;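 further: 0% = DMSO wells and 100% = 10 µM SAHA wells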
# Numbers without * were called inactive; ? = inconclusive; / = no result shown.
SMILES,CTSL1 counter,SENP1 inh,PfM18AAP inh,AHR act,HDAC3 inh,FXN GAA850 act
CCCCC(=O)Nc1ccc(Br)cn1,4,0,-1,1,5,-1
Cc1ccc(C(=Cc2ccc([N+](=O)[O-])cc2)C(=O)O)cc1,/,4,/,/,/,-1
CC(=O)c1ccc2c(c1)N(Cc1ccc3ccccc3c1)C(=O)C(C)S2 (centres undefined),/,1,/,/,/,1
CCCCCCC(=O)Nc1nc(C)c(-c2csc(Nc3cc(OC)ccc3OC)n2)s1,-1,-26,4,67*,12,-3
Cc1ccn2cc(CCNS(=O)(=O)c3ccc4ccccc4c3)nc2c1,30*,3,-1,-2,0,2
COc1ccc(NC(=O)c2oc3ccccc3c2NC(=O)C2CC2)cc1,3,3,0,72*,-6,2
COc1ccccc1C(=O)NCC(=O)Nc1ccc2c(c1)CCC2,/,0,/,70*,0,2
COc1ccc(C2C=C(c3ccc(C)cc3)Nc3ncnn32)cc1 (centres undefined),/,10,16,/,/,1
NC(=S)N/N=C/c1ccccc1OCCSc1ccc(Cl)cc1,25*,2,6,5,/,-5
Cc1ccc(N2C(=O)[C@@H]3[C@H](C2=O)C2c4ccccc4C=CN2[C@@H]3C(=O)c2ccco2)c(C)c1 (some centres undefined),35*,6,9,11,-4,-1
O=C(CCCc1ccccc1)NC12CC3CC(CC(C3)C1)C2,-1,0,4,5,-1,7
O=C1CSC(=S)N1N=Cc1cccc2ccccc12,/,3,/,/,/,-1
Cc1cc(NC(=O)c2ccccc2)ccc1NC(=O)c1ccccc1Cl,3,3,-6,22,10,1
O=S(=O)(Nc1cc(S(=O)(=O)N2CCOCC2)ccc1Cl)c1ccccc1,/,3,/,0,2,0
CC(=O)c1cccc(N=Nc2c(C)[nH]c3ccccc23)c1,-1,-26,-1,64*,10,1
Cc1ccc(-n2c(C)n[nH]c2=S)cc1,-6,2,30*,1,3,-1
Cc1ccc(S(=O)(=O)NNC(=O)c2cccc(O)c2)cc1,3,1,30*,0,1,0
COc1cccc(-c2nc3n(n2)C(c2ccc4c(c2)OCO4)C(C(N)=O)=C(C)N3)c1 (centres undefined),-3,-55,-2,5,56*,0
O=C1C(C=NCCCn2ccnc2)=C(O)c2ccccc21,4,0,1,48*,3,3
Cc1ccccc1Nc1nc(-c2sc(NC(=O)c3ccccc3)nc2C)cs1,-4,/,-9,62*,3,/
CC(OC(=O)c1cccnc1Cl)C(=O)Nc1ccc2c(c1)OCO2 (centres undefined),/,0,/,8,-12,0
CSc1ccc(C2N=C(c3ccccc3)NO2)cc1 (centres undefined),1,1,20,58*,-2,3
c1ccc(-c2nnc(-c3ccccn3)s2)nc1,0,2,9,65*,5,1
O=C(CN1C(=O)C(=O)N(C2CCCC2)C1=O)Nc1ccc(F)cc1F,/,-2,/,/,/,0
Cc1cc(N/N=C/c2ccc(O)cc2O)c2ccccc2n1,2,0,12,-1,-8,0
O=C(Nc1cccs1)Nc1ccccc1Cl,8,-1,4,45,-4,2
COc1ccc(C(=O)O/N=C(\N)c2ccccc2)cc1OC,0,1,-2,14,2,5
CC(=O)N1c2ccc(F)c(F)c2C[C@H]1C,/,1,/,-3,-2,1
CN(C)Cc1c(C(=O)Nc2ccccc2)[nH]c2ccccc12,2,-1,/,72*,-8,3
